Compound activity from PubChem BioAssay.
STAT3 inh – IL-6 driven STAT3 reporter inhibitors, primary screen, U3A cells, luciferase, luminescence, MLSCN library. IL-6 STAT3-luciferase reporter; host cell line lacks STAT1. inhibition, % at 5.5 µM. 190,000 tested, 0.89% active;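 active means inhibition above the mean inhibition across all screened compounds plus 3 SD, cut at about 44% in these data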;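 further: 0% = DMSO only wells and 100% = 100 µM nifuroxazide control wells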
STAT1 act – STAT1 signaling activators, primary screen, cell-based, HTS, luciferase reporter | NIH 3T3 STAT1-luciferase reporter, IFN-gamma, luminescence; 100% = IFN-gamma alone, no compound | 200,000 tested, 2.6% active | activation (% of control), % at 5.5 µM;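 active means activation above the screen-wide mean activation plus 3 SD, cut at about 130% in these data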;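 further: raw ratio to IFN-gamma control signal so 100% means no change and 0% no light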
STAT3 activator – IL-6 driven STAT3 reporter potentiators, primary screen, U3A cells, luciferase, luminescence, MLSCN library. IL-6 STAT3-luciferase reporter; 100% = signal with IL-6 EC80 alone. activation (% of control), % at 5.6 µM. 190,000 tested, 0.91% active. AID 871, 2007;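 active means activation above the screen-wide mean of compound activation plus 3 SD, cut at about 130% in these data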;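 further: 0% = background luminescence of wells with medium and substrate only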
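Material: STAT1-lacking human U3A cells, STAT3 luciferase reporter | Benchmarks: IL-6-only wells as 100% reference | Probe or stimulus: IL-6 (33 ng/mL) | Timing: Compound 1 h, then IL-6 6 h at 37 °C | Detection: Luminescence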
STAT1 inh – STAT1 signaling inhibitors, primary screen, cell-based, HTS, luciferase reporter; NIH 3T3 STAT1-luciferase reporter, IFN-gamma, luminescence; inhibition, % at 5.5 µM; 200,000 tested, 0.35% active; AID 920, 2007;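 active means inhibition above a set limit, the mean inhibition across all tested compounds plus 3 SD, cut at about 34% in these data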;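 further: 0% = IFN-gamma with DMSO and 100% = IFN-gamma with 300 µM nifuroxazide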
NF-kB expr up – activators of NF-kB expression in neurons, primary screen, cell-based, HTS | human neuronal cells, NF-kB reporter expression; hits give high values | fold change at 12.5 µM | 190,000 tested, 1.6% active | AID 1239, 2008; in the data active means fold change above about 3.3
APP 5'UTR act – activators of APP 5'UTR luciferase reporter, primary screen, SH-SY5Y cells; 190,000 tested, 1% active; activation, % at 2 µM; SH-SY5Y APP 5'UTR luciferase reporter, luminescence; zero percent = DMSO vehicle wells;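 active means activation above a set limit, based on mean plus 3 SD of controls, cut at about 140% in these data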
Active calls of the source: *; . = no result given. The list is not random: actives were taken first. Their share in the collection is about 5.1%.

SMILES	STAT3 inh	STAT1 act	STAT3 activator	STAT1 inh	NF-kB expr up	APP 5'UTR act
COc1ccc(C(=O)Oc2ccc(C(C)=O)cc2)c(OC)c1	-3	116	108	-18	1.4	13
CCN(CC)C(=O)CSc1ncnc2sc(-c3ccccc3)cc12	-11	111	111	-12	1.6	32
CCOc1ccc2c(c1)OC(c1ccc(C)cc1)(C(F)(F)F)NC2=O (centres undefined)	-23	105	117	-5	4.2*	-95
CCCCOc1ccccc1NC(=O)CC1SC(=NCC)N(CC)C1=O (centres undefined)	16	93	92	7	1.1	-2
Cn1c(-c2ccccc2)c(C(=O)CC#N)c2ccccc21	4	103	103	-4	1	14
CCOC(=O)Cc1ccc2sc(-c3ccccc3)nc2c1	8	139*	93	-43	9.4*	178*
CCOC(=O)c1cnc(-c2ccccc2)nc1Oc1ccc(Cl)c(Cl)c1	3	100	100	1	1.1	18
COc1ccc(-c2nnc(SC(C)C(=O)Nc3cccc(Cl)c3)o2)cc1 (centres undefined)	0	104	104	-4	5.6*	219*
CCCc1nc2c(=O)n(C)c(=O)nc-2n(C)n1	94*	16	20	93*	.	-30
Cc1nc(NC2=NCN(CC3CCCO3)CN2)nc2ccccc12 (centres undefined)	5	94	101	7	.	-4
Nc1ccc(Nc2nc(-c3ccncc3)cs2)cc1	13	112	91	-13	1.6	40
CSc1nc2ccc(NC(=O)c3ccc(=O)n(C)n3)cc2s1	6	127	98	-32	1.3	32
CC(/C=C/c1ccccc1F)=N\NC(=O)c1ccccc1	12	133*	92	-38	2.7	80
Cc1nc(C(=O)NC(C)C)nn1-c1cc(Cl)cc(Cl)c1	-1	92	102	6	0.96	20
CCN(C1CCCCC1)S(=O)(=O)c1ccc(S(=O)(=O)NCCc2ccncc2)cc1	-6	102	111	-1	1.4	18
Cc1ccc(NC(=O)c2cc(-c3cccs3)on2)cc1	18	130*	90	-33	2.4	13
CCCc1ccc(OCc2ccc(C(=O)OC)o2)c(OC)c1	-12	132*	110	-35	2.8	71
Clc1ccc(Cn2ncc3c(NCc4ccco4)ncnc32)c(Cl)c1	7	107	96	-7	0.79	-9
O=C1c2ccccc2C(=O)N1c1cccc(-c2nc3ccccc3o2)c1	6	103	99	-4	1	28
Cc1ccc(-c2cc(C(=O)NCc3ccc4c(c3)OCO4)no2)cc1	16	92	90	8	1.1	-2
Cc1ccccc1Nc1cc2ccccc2c(=O)[nH]1	11	100	96	-1	0.43	-13
Brc1ccc(-c2csc(/N=C/N3CCOCC3)n2)cc1	24	136*	82	-39	2	53
O=C(Nc1ccc(F)cc1)c1ccccc1	1	121	100	-23	1.7	45
CC(C)OC(=O)CSc1nnc(-c2ccc(Cl)cc2Cl)o1	-1	108	103	-9	1.1	8
O=C(NC(c1ccc(Cl)cc1)c1c(O)ccc2ccccc12)c1ccccc1 (centres undefined)	-12	100	108	0	1.1	-8
SMILES	STAT3 inh	STAT1 act	STAT3 activator	STAT1 inh	NF-kB expr up	APP 5'UTR act
O=C(Nc1nccs1)c1ccc(-c2ccc(F)cc2)o1	19	129*	86	-33	3.1	157*
COc1ccc2cc3cc(C(=O)NCCCN4CCc5ccccc5C4)sc3nc2c1	-39	135*	128	-34	3.7*	106
COC(=O)c1ccc(COc2ccc(/C=N/N3CCN(C)CC3)cc2)cc1	-17	136*	113	-38	1.7	55
Cc1noc(NS(=O)(=O)c2ccc(NC(=O)CSc3nc4ccccc4[nH]3)cc2)c1C	2	92	102	9	0.92	1
CCOC(=O)c1cccc(N2C(=O)C3C(C(=O)NC4CC4)C4(C)C=CC3(O4)C2C(=O)NC(C)(C)C)c1 (centres undefined)	-9	100	106	0	1	4
Nc1ccc(-c2nc3cc(N)ccc3s2)cc1	22	99	86	1	5.3*	186*
Cc1ccc(Nc2nc3ccccc3o2)cc1F	-10	133*	106	-35	2.6	136*
O=C(O)Cc1sc(-c2cccnc2)nc1-c1ccc(Br)cc1	2	93	99	6	1.1	14
COc1ccc2c3c(cccc13)C(=O)N(O)C2=O	-13	97	113	3	7.1*	-10
O=C(CSc1nnc(-c2cccc(Cl)c2)o1)Nc1ccc2c(c1)OCCO2	7	107	97	-10	1.8	159*
CCCCC(=O)Nc1nnc(C2=COCCO2)o1	7	112	100	-15	1.1	17
COc1ccccc1OCCCC(=O)Nc1nccs1	-1	134*	106	-40	1.6	75
Nc1nc(Nc2ccc(Cl)cc2Cl)nc(C(F)(F)F)n1	-8	140*	109	-44	1.9	0
O=C(COc1ccccc1)n1nc(-c2ccc(Cl)cc2)nc1NCc1ccco1	-13	143*	111	-47	1.8	54
C#CCN1C(=O)S/C(=C/C=C/c2ccc(N(C)C)cc2)C1=O	0	136*	100	-40	3.2	106
CCCCc1ccc(-c2ccc(Br)cc2O)nc1	26	140*	82	-43	5.5*	29
O=C(NC(=S)Nc1nc2c(s1)CSc1ccccc1-2)c1ccccc1	-82	87	167*	15	1.2	-5
CN(C(=O)CCc1nnc(CCCCc2ccccc2)o1)C1CC(C)(C)NC(C)(C)C1	2	90	102	10	1.6	21
Cc1cc(C)c2cc3c(N)c(C(=O)N4CCOCC4)sc3nc2c1	3	144*	102	-51	0.93	86
O=C(Nc1ccc2c(c1)ncn2-c1ccccc1)c1ccco1	9	140*	95	-55	1.2	70
Oc1cccc(-c2nc3ccc4ccccc4c3c3c2CCC3)c1	-17	142*	114	-45	3.8*	88
Cc1ccccc1CC1(CO)CCCN(Cc2nc(-c3cccs3)oc2C)C1 (centres undefined)	2	104	103	-4	1.5	-2
COc1cccc(-n2c(SCC(=O)N3CCCC3)nc3c([nH]c4ccccc43)c2=O)c1	-45	96	142*	5	.	6
O=C(c1ccc(-c2ccc(Cl)cc2)o1)N1CCN(c2ccc([N+](=O)[O-])cc2Cl)CC1	18	93	91	7	0.68	-6
Cc1noc(NS(=O)(=O)c2ccc(N/C=C\C(=O)c3ccc4c(c3)OCO4)cc2)c1C	-7	118	109	-20	1.3	22
